Measured values published in ChEMBL document CHEMBL1157864, “Synthesis of some novel 2-substituted-5-[isopropylthiazole] clubbed 1,2,4-triazole and 1,3,4-oxadiazoles as potential antimicrobial and antitubercular agents” (Eur J Med Chem, 2010).
Converted amounts (≈) assume the structure as drawn.

Key:
Format in all cases: functional
[1] = system: Candida tropicalis; test: Antimicrobial activity against Candida tropicalis ATCC 1369 after 24 hrs by broth microdilution assay; settings: ATCC 1369, 24 h
Summary of the method: (§1)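 Broth dilution MIC. Stock is 10 mg compound in 1 mL DMSO, serially diluted in Mueller–Hinton broth for bacteria or Sabouraud liquid medium for yeasts and mould. Tubes are inoculated at 10⁵ cfu/mL and incubated at 37 °C for 24 h. Controls are medium alone and medium with DMSO at matching dilutions. MIC is the lowest concentration giving complete growth inhibition.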

[2] = system: Escherichia coli; test: Antimicrobial activity against Escherichia coli ATCC 10536 after 24 hrs by broth microdilution assay; settings: ATCC 10536, 24 h; summary of the method: as §1
[3] = system: Pseudomonas aeruginosa; test: Antimicrobial activity against Pseudomonas aeruginosa ATCC 10145 after 24 hrs by broth microdilution assay; settings: ATCC 10145, 24 h; summary of the method: as §1
[4] = system: Mycobacterium tuberculosis; test: Antimycobacterial activity against Mycobacterium tuberculosis H37Rv after 21 days by broth dilution assay; settings: 504 h
Summary of the method: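 Middlebrook 7H9 broth with 10% albumin-dextrose-catalase and 0.2% glycerol; frozen culture thawed, diluted to 10⁵ cfu/mL and used as inoculum. Compounds taken up in DMSO and diluted twice in broth, 1.3% DMSO final. Incubated at 37 °C. Growth judged by eye against drug-free and inoculum-free controls and isoniazid. MIC is the lowest concentration inhibiting ≥99% of the starting population.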

[5] = system: Klebsiella pneumoniae; test: Antimicrobial activity against Klebsiella pneumoniae ATCC 10031 after 24 hrs by broth microdilution assay; settings: ATCC 10031, 24 h; summary of the method: as §1
[6] = system: Bacillus subtilis; test: Antimicrobial activity against Bacillus subtilis ATCC 60511 after 24 hrs by broth microdilution assay; settings: ATCC 60511, 24 h; summary of the method: as §1
[7] = system: Saccharomyces cerevisiae; test: Antimicrobial activity against Saccharomyces cerevisiae ATCC 9763 after 24 hrs by broth microdilution assay; settings: ATCC 9763, 24 h; summary of the method: as §1
[8] = system: Aspergillus niger; test: Antimicrobial activity against Aspergillus niger ATCC 6275 after 24 hrs by broth microdilution assay; settings: ATCC 6275, 24 h; summary of the method: as §1
[9] = system: Enterococcus faecalis; test: Antimicrobial activity against Streptococcus faecalis ATCC 14506 after 24 hrs by broth microdilution assay; settings: ATCC 14506, 24 h; summary of the method: as §1
[10] = system: Staphylococcus aureus; test: Antimicrobial activity against Staphylococcus aureus ATCC 11632 after 24 hrs by broth microdilution assay; settings: ATCC 11632, 24 h; summary of the method: as §1

SMILES | MIC [1] | MIC [2] | MIC [3] | MIC [4] | MIC [5] | MIC [6] | MIC [7] | MIC [8] | MIC [9] | MIC [10]
CC(C)c1csc(-c2nnc(S)n2/N=C/c2ccc(N(C)C)cc2)n1 | 125 mg/L (≈ 336 µM) | 16 mg/L (≈ 43 µM) | 16 mg/L (≈ 43 µM) | 125 mg/L (≈ 336 µM) | 16 mg/L (≈ 43 µM) | 31.2 mg/L (≈ 83.9 µM) | 31.2 mg/L (≈ 83.9 µM) | 16 mg/L (≈ 43 µM) | 125 mg/L (≈ 336 µM) | 16 mg/L (≈ 43 µM)
CC(C)c1csc(-c2nnc3sc(-c4ccc([N+](=O)[O-])cc4)nn23)n1 | 8 mg/L (≈ 21.5 µM) | 125 mg/L (≈ 336 µM) | 31.2 mg/L (≈ 83.9 µM) | 31.2 mg/L (≈ 83.9 µM) | 16 mg/L (≈ 43 µM) | 16 mg/L (≈ 43 µM) | 8 mg/L (≈ 21.5 µM) | 16 mg/L (≈ 43 µM) | 125 mg/L (≈ 336 µM) | 125 mg/L (≈ 336 µM)
CSc1nnc(-c2nc(C(C)C)cs2)n1-c1ccccc1 | 16 mg/L (≈ 50.6 µM) | 62.5 mg/L (≈ 198 µM) | 16 mg/L (≈ 50.6 µM) | 62.5 mg/L (≈ 198 µM) | 31.2 mg/L (≈ 98.8 µM) | 31.2 mg/L (≈ 98.8 µM) | 16 mg/L (≈ 50.6 µM) | 31.2 mg/L (≈ 98.8 µM) | 16 mg/L (≈ 50.6 µM) | 16 mg/L (≈ 50.6 µM)
CC(C)c1csc(-c2nnc(S)n2/N=C/c2ccccc2)n1 | 62.5 mg/L (≈ 190 µM) | 62.5 mg/L (≈ 190 µM) | 31.2 mg/L (≈ 94.9 µM) | 62.5 mg/L (≈ 190 µM) | 31.2 mg/L (≈ 94.9 µM) | 31.2 mg/L (≈ 94.9 µM) | 125 mg/L (≈ 379 µM) | 62.5 mg/L (≈ 190 µM) | 31.2 mg/L (≈ 94.9 µM) | 250 mg/L (≈ 759 µM)
OC(Cn1cncn1)(Cn1cncn1)c1ccc(F)cc1F [FLUCONAZOLE] | ≤ 1 mg/L | – | – | – | – | – | ≤ 1 mg/L | ≤ 1 mg/L | – | –
CC(=O)N1N=C(c2nc(C(C)C)cs2)OC1(C)c1ccccc1 (centres undefined) | 31.2 mg/L (≈ 94.9 µM) | 62.5 mg/L (≈ 190 µM) | 31.2 mg/L (≈ 94.9 µM) | 62.5 mg/L (≈ 190 µM) | 62.5 mg/L (≈ 190 µM) | 62.5 mg/L (≈ 190 µM) | 125 mg/L (≈ 379 µM) | 62.5 mg/L (≈ 190 µM) | 31.2 mg/L (≈ 94.9 µM) | 31.2 mg/L (≈ 94.9 µM)
CC(C)c1csc(-c2nnc(-c3ccc(O)cc3)o2)n1 | 125 mg/L (≈ 435 µM) | 62.5 mg/L (≈ 218 µM) | 62.5 mg/L (≈ 218 µM) | 125 mg/L (≈ 435 µM) | 62.5 mg/L (≈ 218 µM) | 31.2 mg/L (≈ 109 µM) | 62.5 mg/L (≈ 218 µM) | 125 mg/L (≈ 435 µM) | 62.5 mg/L (≈ 218 µM) | 62.5 mg/L (≈ 218 µM)
COc1ccc(-c2nnc(-c3nc(C(C)C)cs3)o2)cc1 | 31.2 mg/L (≈ 104 µM) | 16 mg/L (≈ 53.1 µM) | 16 mg/L (≈ 53.1 µM) | 16 mg/L (≈ 53.1 µM) | 31.2 mg/L (≈ 104 µM) | 31.2 mg/L (≈ 104 µM) | 31.2 mg/L (≈ 104 µM) | 31.2 mg/L (≈ 104 µM) | 31.2 mg/L (≈ 104 µM) | 31.2 mg/L (≈ 104 µM)
CC(C)c1csc(-c2nnc(-c3ccc(Cl)cc3)o2)n1 | 125 mg/L (≈ 409 µM) | 125 mg/L (≈ 409 µM) | 125 mg/L (≈ 409 µM) | 4 mg/L (≈ 13.1 µM) | 125 mg/L (≈ 409 µM) | 4 mg/L (≈ 13.1 µM) | 62.5 mg/L (≈ 204 µM) | 62.5 mg/L (≈ 204 µM) | 8 mg/L (≈ 26.2 µM) | 8 mg/L (≈ 26.2 µM)
COc1cc(/C=N/n2c(S)nnc2-c2nc(C(C)C)cs2)ccc1O | 125 mg/L (≈ 333 µM) | 125 mg/L (≈ 333 µM) | 125 mg/L (≈ 333 µM) | 62.5 mg/L (≈ 166 µM) | 125 mg/L (≈ 333 µM) | 125 mg/L (≈ 333 µM) | 250 mg/L (≈ 666 µM) | 125 mg/L (≈ 333 µM) | 125 mg/L (≈ 333 µM) | 250 mg/L (≈ 666 µM)
Cc1ccc(-c2nnc(-c3nc(C(C)C)cs3)o2)cc1 | 125 mg/L (≈ 438 µM) | 62.5 mg/L (≈ 219 µM) | 125 mg/L (≈ 438 µM) | 16 mg/L (≈ 56.1 µM) | 125 mg/L (≈ 438 µM) | 31.2 mg/L (≈ 110 µM) | 62.5 mg/L (≈ 219 µM) | 31.2 mg/L (≈ 110 µM) | 16 mg/L (≈ 56.1 µM) | 31.2 mg/L (≈ 110 µM)
O=C(O)c1cn(C2CC2)c2cc(N3CCNCC3)c(F)cc2c1=O [CIPROFLOXACIN] | – | ≤ 1 mg/L | 5 mg/L (≈ 15.1 µM) | – | ≤ 1 mg/L | ≤ 1 mg/L | – | – | ≤ 5 mg/L | ≤ 5 mg/L
CC(=O)N1N=C(c2nc(C(C)C)cs2)OC1(C)c1ccc([N+](=O)[O-])cc1 (centres undefined) | 62.5 mg/L (≈ 167 µM) | 16 mg/L (≈ 42.7 µM) | 31.2 mg/L (≈ 83.5 µM) | 125 mg/L (≈ 334 µM) | 62.5 mg/L (≈ 167 µM) | 62.5 mg/L (≈ 167 µM) | 31.2 mg/L (≈ 83.5 µM) | 31.2 mg/L (≈ 83.5 µM) | 62.5 mg/L (≈ 167 µM) | 31.2 mg/L (≈ 83.5 µM)
CC(C)c1csc(-c2nnc(S)n2-c2ccccc2)n1 | 16 mg/L (≈ 52.9 µM) | 16 mg/L (≈ 52.9 µM) | 31.2 mg/L (≈ 103 µM) | 31.2 mg/L (≈ 103 µM) | 31.2 mg/L (≈ 103 µM) | 16 mg/L (≈ 52.9 µM) | 8 mg/L (≈ 26.5 µM) | 16 mg/L (≈ 52.9 µM) | 125 mg/L (≈ 413 µM) | 16 mg/L (≈ 52.9 µM)
CC(C)c1csc(-c2nnc(S)n2/N=C/c2ccc(Br)cc2)n1 | 62.5 mg/L (≈ 153 µM) | 62.5 mg/L (≈ 153 µM) | 62.5 mg/L (≈ 153 µM) | 125 mg/L (≈ 306 µM) | 125 mg/L (≈ 306 µM) | 125 mg/L (≈ 306 µM) | 125 mg/L (≈ 306 µM) | 62.5 mg/L (≈ 153 µM) | 125 mg/L (≈ 306 µM) | 62.5 mg/L (≈ 153 µM)
